Measurements published in ChEMBL document CHEMBL1138915, “Pharmacophore based receptor modeling: the case of adenosine A3 receptor antagonists. An approach to the optimization of protein models” (J Med Chem, 2006).
Values belong to the compound of their own block, whether it stands above or below them.

Key:
Assay type in all cases: cell-based
[1] = target: T1, Adenosine receptor A1 (Homo sapiens) (UniProt P30542); test: (§1) Displacement of [3H]DPCPX from human adenosine A1 receptor expressed in CHO cells; design: concentration or dose not given beside the values; conditions: concentration not given here
T1 sequence (whole entry): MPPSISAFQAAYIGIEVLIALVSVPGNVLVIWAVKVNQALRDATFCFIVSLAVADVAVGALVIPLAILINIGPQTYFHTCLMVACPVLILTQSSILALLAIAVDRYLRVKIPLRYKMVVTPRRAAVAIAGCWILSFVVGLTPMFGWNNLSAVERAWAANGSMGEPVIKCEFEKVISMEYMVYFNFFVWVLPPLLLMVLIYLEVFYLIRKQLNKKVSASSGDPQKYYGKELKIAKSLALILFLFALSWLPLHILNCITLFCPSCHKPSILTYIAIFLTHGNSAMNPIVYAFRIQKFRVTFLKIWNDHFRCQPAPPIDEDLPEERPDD
Summary of the method: (§2)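 Membranes from transfected CHO cells (50 µg protein/assay) in 50 mM Tris-HCl pH 7.4, incubated 120 min at 25 °C with 1 nM radioligand and at least six to eight test concentrations. Nonspecific binding with 10 µM CHA. Filtration on GF/B filters and scintillation counting. Ki from IC50 by Cheng-Prusoff, nonlinear least-squares fitting.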

Adenosine receptor A1 = target: T2, Adenosine receptor A1 (Homo sapiens, UniProt P30542); test: as §1; summary of the method: as §2
T2 sequence (P30542 whole entry): T1 sequence (whole entry)

Adenosine receptor A3 = target: T3, Adenosine receptor A3 (Homo sapiens, UniProt P0DMS8); test: Displacement of [3H]MRE 3008F20 from human adenosine A3 receptor expressed in CHO cells
T3 sequence (P0DMS8 whole entry): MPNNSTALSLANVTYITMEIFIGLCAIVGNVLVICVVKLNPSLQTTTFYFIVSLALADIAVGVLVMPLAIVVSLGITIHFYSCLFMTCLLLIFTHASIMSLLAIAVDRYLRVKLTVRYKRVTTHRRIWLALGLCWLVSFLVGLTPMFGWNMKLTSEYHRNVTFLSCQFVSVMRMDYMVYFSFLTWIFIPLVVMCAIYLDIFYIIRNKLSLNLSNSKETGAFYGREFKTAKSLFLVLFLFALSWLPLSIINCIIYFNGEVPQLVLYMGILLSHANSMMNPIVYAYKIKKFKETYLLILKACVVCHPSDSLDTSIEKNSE

[2] = target: T4, Adenosine receptor A2b (Homo sapiens) (UniProt P29275); test: (§3) Displacement of [3H]MRE 2029F20 from human adenosine A2B receptor expressed in CHO cells; design: concentration or dose not given beside the values; conditions: concentration not given here
T4 sequence (whole entry): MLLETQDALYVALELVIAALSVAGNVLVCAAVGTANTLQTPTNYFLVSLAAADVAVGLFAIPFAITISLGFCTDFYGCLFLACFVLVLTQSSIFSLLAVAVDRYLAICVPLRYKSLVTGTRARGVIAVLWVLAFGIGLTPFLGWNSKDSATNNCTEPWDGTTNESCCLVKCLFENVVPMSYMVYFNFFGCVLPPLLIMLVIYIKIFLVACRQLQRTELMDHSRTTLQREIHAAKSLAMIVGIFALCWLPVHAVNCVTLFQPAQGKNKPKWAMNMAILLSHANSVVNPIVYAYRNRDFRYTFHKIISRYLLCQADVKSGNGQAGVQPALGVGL
Summary of the method: (§4)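 Run 60 min at 25 °C in 50 mM Tris-HCl, 10 mM MgCl2, 1 mM EDTA, 0.1 mM benzamidine, pH 7.4, with 2 IU/mL adenosine deaminase, 40 nM radioligand and CHO membranes (20 µg protein/assay). At least six to eight test concentrations. Nonspecific binding with 100 µM NECA. Filtration and counting, Ki by Cheng-Prusoff.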

Adenosine receptor A2b = target: T5, Adenosine receptor A2b (Homo sapiens, UniProt P29275); test: as §3; summary of the method: as §4
T5 sequence (P29275 whole entry): T4 sequence (whole entry)

Adenosine receptor A2a = Adenosine receptor A2a (Homo sapiens, UniProt P29274); test: Displacement of [3H]ZM241385 from human adenosine A2A receptor expressed in CHO cells; conditions: for inhibition: concentration not given here
Sequence of Adenosine receptor A2a (P29274 whole entry): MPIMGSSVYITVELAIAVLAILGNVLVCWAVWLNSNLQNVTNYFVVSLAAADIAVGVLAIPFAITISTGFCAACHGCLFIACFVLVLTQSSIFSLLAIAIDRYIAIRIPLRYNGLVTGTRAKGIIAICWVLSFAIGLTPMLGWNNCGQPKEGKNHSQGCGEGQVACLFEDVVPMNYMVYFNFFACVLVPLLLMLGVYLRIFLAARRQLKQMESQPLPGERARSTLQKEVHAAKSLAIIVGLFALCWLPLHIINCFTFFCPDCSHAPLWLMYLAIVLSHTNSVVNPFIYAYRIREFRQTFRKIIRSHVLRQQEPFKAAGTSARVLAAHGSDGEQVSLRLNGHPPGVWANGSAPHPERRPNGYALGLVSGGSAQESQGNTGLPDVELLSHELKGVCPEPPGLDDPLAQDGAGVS
Summary of the method: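 CHO-derived membranes (50 µg protein/assay) in 50 mM Tris-HCl, 10 mM MgCl2, pH 7.4, competed with at least six to eight compound concentrations for 60 min at 25 °C. Nonspecific binding defined by 1 µM ZM 241385. Bound ligand collected on GF/B filters and counted. Ki derived from IC50 via Cheng-Prusoff.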

Ki (Adenosine receptor A3): 260 nM
Structure (SMILES): Cc1cccnc1-c1nc(NC(=O)Nc2ccccc2)c2ccccc2n1

Ki (Adenosine receptor A3): 8.3 nM
Structure (SMILES): CCCOC(=O)c1c(-c2ccccc2)nc(CC)c(C(=O)OCC)c1CC

Ki (Adenosine receptor A3): 180 nM
Structure (SMILES): CCOC(=O)c1c(C)nc(-c2ccccc2)c(C(=O)OCC)c1CC

Ki (Adenosine receptor A3): 13.4 nM
Structure (SMILES): CCOC(=O)c1c(-c2ccccc2)nc(CC)c(C(=O)SCC)c1CC

Ki (Adenosine receptor A3): 194 nM
Structure (SMILES): CCCc1c(C(=O)SCC)c(C)nc(-c2ccccc2)c1C(=O)OCC

Ki (Adenosine receptor A3): 7.9 nM
Structure (SMILES): CCCOC(=O)c1c(CC)nc(-c2cccc(Cl)c2)c(C(=O)OCCC)c1CC

Ki (Adenosine receptor A3): 19 nM
Structure (SMILES): CCCOC(=O)c1c(-c2ccccc2)nc(CC)c(C(=O)OCC)c1CCC

Ki (Adenosine receptor A3): 210 nM
Structure (SMILES): CCCOC(=O)c1c(C)nc(-c2ccccc2)c(C(=O)OCC)c1C

Ki (Adenosine receptor A3): 120 nM
Structure (SMILES): CCOC(=O)c1c(CC)nc(-c2ccccc2)c(C(=O)OCC)c1CC

Ki (Adenosine receptor A3): 20 nM
Structure (SMILES): CCOC(=O)c1c(-c2ccccc2)nc(C)c(C(=O)SCC)c1C

Ki (Adenosine receptor A3): 380 nM
Structure (SMILES): CCOC(=O)c1c(CC)c(C(=O)OCC)c(-c2ccccc2)[n+](C)c1C

Ki (Adenosine receptor A3): 0.56 nM
Structure (SMILES): CCn1cc2c(nc(NC(=O)Nc3ccccc3OC)n3nc(-c4ccco4)nc23)n1

The remaining lines, values behind:

Structure (SMILES): O=C(Nc1cccnc1)Nc1nc2nn(CCO)cc2c2nc(-c3ccco3)nn12
inhibition [1]: 92%
Ki (Adenosine receptor A1): > 1000 nM
Ki (Adenosine receptor A3): 34 nM
inhibition [2]: 99%
Ki (Adenosine receptor A2b): > 1000 nM
Ki (Adenosine receptor A2a): > 1000 nM
inhibition (Adenosine receptor A2a): 93%

Structure (SMILES): O=C(Nc1cccnc1)Nc1nc2nn(CCOCc3ccccc3)cc2c2nc(-c3ccco3)nn12
inhibition [1]: 85%
Ki (Adenosine receptor A1): > 1000 nM
Ki (Adenosine receptor A3): 9 nM
inhibition [2]: 58%
Ki (Adenosine receptor A2b): > 1000 nM
Ki (Adenosine receptor A2a): > 1000 nM
inhibition (Adenosine receptor A2a): 82%

Structure (SMILES): O=C(Nc1ccccc1)Nc1ncnc2ccccc12
Ki (Adenosine receptor A3; cho): 1200 nM

Structure (SMILES): CCn1cc2c(n1)N=C(NC(=O)Nc1ccc(C)cc1)N1N=C(c3ccco3)NC21 (stereo unspecified)
Ki (Adenosine receptor A3): 0.14 nM

Structure (SMILES): O=C(Nc1ccncc1)Nc1nc2nn(CCO)cc2c2nc(-c3ccco3)nn12
inhibition [1]: 74%
Ki (Adenosine receptor A1): > 1000 nM
Ki (Adenosine receptor A3): 5.1 nM
inhibition [2]: 71%
Ki (Adenosine receptor A2b): > 1000 nM
Ki (Adenosine receptor A2a): > 1000 nM
inhibition (Adenosine receptor A2a): 96%

Structure (SMILES): O=C(Nc1ccncc1)Nc1nc2nn(CCOCc3ccccc3)cc2c2nc(-c3ccco3)nn12
inhibition [1]: 71%
Ki (Adenosine receptor A1): > 1000 nM
Ki (Adenosine receptor A3): 27 nM
inhibition [2]: 65%
Ki (Adenosine receptor A2b): > 1000 nM
Ki (Adenosine receptor A2a): > 1000 nM
inhibition (Adenosine receptor A2a): 97%

Structure (SMILES): O=C(Nc1ccncc1)Nc1nc2nn(CCCO)cc2c2nc(-c3ccco3)nn12
Ki (Adenosine receptor A1): 350 nM
Ki (Adenosine receptor A3): 2 nM
inhibition [2]: 73%
Ki (Adenosine receptor A2b): > 1000 nM
Ki (Adenosine receptor A2a): > 1000 nM
inhibition (Adenosine receptor A2a): 95%

Structure (SMILES): CCn1cc2c(nc(NC(=O)Nc3ccc(F)cc3)n3nc(-c4ccco4)nc23)n1
Ki (Adenosine receptor A3): 0.86 nM

Structure (SMILES): O=C(Nc1ccncc1)Nc1nc2nn(CCCOCc3ccccc3)cc2c2nc(-c3ccco3)nn12
inhibition [1]: 74%
Ki (Adenosine receptor A1): > 1000 nM
Ki (Adenosine receptor A3): 14 nM
inhibition [2]: 66%
Ki (Adenosine receptor A2b): > 1000 nM
Ki (Adenosine receptor A2a): > 1000 nM
inhibition (Adenosine receptor A2a): 89%
